Sequences and labels used below:
B1: tRNA (parent)
chain: GUUCCGUUGGCGUAAUGGUAACGCGUCUCCCUCCUAAGGAGAAGACUGCGGGUUCGAGUCCCGUACGGAACG

Fewer inactive variants are shown than the library holds. Some results are limits rather than exact numbers.

In the data set the parent is B1. Nature of the data set: yeast fitness relative to wild type (ratio to wild type); higher = fitter; tRNA-Arg(CCU), competitive growth, 37 C, YPD. In a few lines:
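Start and end populations of a pooled competition were compared by 100-nucleotide paired-end sequencing of gene amplicons. The Saccharomyces cerevisiae strains carried tRNA-Arg(CCU) gene variants at the native genomic locus, synthesised with a 3% per-site mutation rate at 69 sites, and competed in YPD at 37°C for 24 hours in six parallel replicates. Darwinian fitness relative to wild type was based on the change in genotype frequencies. Genotypes required ≥ 100 starting reads, and estimates < 0.5 were set to 0.5.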
On to A20G U53C C55A, for which the yeast fitness was at most 0.5.

Regarding A20U, the yeast fitness was 0.986.

Regarding A20G, the yeast fitness worked out at 1.

In the case of A20G C49U A69C, the yeast fitness was 0.786.

In the case of A20G C24G C30G, the yeast fitness is at most 0.5.

As for A20C G44C A70U, the yeast fitness was found to be 0.573.

A20G U28G: the yeast fitness worked out at 0.86.

Take A20G U28A: the yeast fitness stood at 0.807.

As for A20C C34A G63C, the yeast fitness is at most 0.5.

Consider A20C U28C C30A G44C A45G C55A G63C, for which the yeast fitness is at most 0.5.

With A20G U26C, the yeast fitness turned out to be 0.984.

Take A20G U26A A70U: the yeast fitness was determined as 0.717.

For A20C C24G A40C C55G, the yeast fitness is at most 0.5.

As for A20U A36G G67C A69C, the yeast fitness is at most 0.5.

Regarding A20C G25C A40C A43C C55A C61G C66G, the yeast fitness is at most 0.5.

Regarding A20C G41C A42C G56A U64C, the yeast fitness was at most 0.5.

Regarding A20C G23A U35A G52C C55A, the yeast fitness was at most 0.5.

With A20C C22U U47A C62U, the yeast fitness came to 0.643.

For A20G A37U C62A, the yeast fitness is at most 0.5.

Regarding A20C U28A A70G, the yeast fitness was determined as 0.564.

A20G C24G C27U C62A C66A: the yeast fitness was at most 0.5.

As to A20G A36U C55G, the yeast fitness is at most 0.5.

In the case of A20G C33U G52A G63A, the yeast fitness worked out at 0.707.

For the variant A20G A37G G38A C55U U59G, the yeast fitness came out at 0.563.

As for A20G C33G G56A A65C, the yeast fitness was at most 0.5.

Turning to A20G C61A, the yeast fitness was found to be 0.706.

For A20C C29U U32A C62U A70U, the yeast fitness was at most 0.5.

In the case of A20C C24U C61G, the yeast fitness is at most 0.5.

Take A20G A36G: the yeast fitness is 1.01.

On to A20G A36U, for which the yeast fitness worked out at 0.644.

Take A20C C34U C60A C66U A70U: the yeast fitness is at most 0.5.

In the case of A20C G52A, the yeast fitness was found to be 0.705.

Take A20G G38U A43C A57U: the yeast fitness is at most 0.5.

For A20G U32G G58C C61A A65U, the yeast fitness is at most 0.5.

For the variant A20C C34U G52A G68A, the yeast fitness is at most 0.5.

Turning to A20C C30U G68A, the yeast fitness is at most 0.5.

Consider A20G A21G C34G C61U A70C, for which the yeast fitness was at most 0.5.

Turning to A20C C22U A43U, the yeast fitness was found to be 0.584.

With A20G C60A C61G, the yeast fitness was at most 0.5.

A20C C49A G52A C61U: the yeast fitness was at most 0.5.

For the variant A20C C30U C46A C62G A65G, the yeast fitness amounted to 0.534.

A20C C34A G56C: the yeast fitness is at most 0.5.

Regarding A20C C29U G50C U59G C62U G68A, the yeast fitness came to 0.567.

Take A20G G38A C46U A70U: the yeast fitness was determined as 0.594.

Take A20C C34G: the yeast fitness amounted to 0.527.

In the case of A20C C34U, the yeast fitness is 0.65.

With A20G A36C G48C U53C A70C, the yeast fitness was at most 0.5.

Regarding A20C C30U, the yeast fitness was found to be 0.903.

For the variant A20G U47C U54G C66G, the yeast fitness is at most 0.5.

For A20C G48A C49A, the yeast fitness is 0.557.

Take A20C C29U C49G G63C C66G: the yeast fitness is at most 0.5.

In the case of A20U A37U, the yeast fitness stood at 0.811.

Regarding A20G C60G G68A, the yeast fitness was at most 0.5.

Consider A20C C27U A40C, for which the yeast fitness stood at 0.63.

As for A20G C34G A43U C66U, the yeast fitness amounted to 0.546.

With A20C U28G A69C, the yeast fitness came to 0.714.

Consider A20G C24A C27A A69C, for which the yeast fitness stood at 0.591.

Regarding A20G C31U G41C A43C C60G, the yeast fitness is at most 0.5.

Regarding A20G C24U C46U, the yeast fitness amounted to 0.733.

Consider A20G G23C, for which the yeast fitness was 0.727.

Consider A20G G23A, for which the yeast fitness worked out at 0.89.

Turning to A20G C34A A42U G58A C62U G63A, the yeast fitness stood at 0.583.

With A20G G67A A69U, the yeast fitness worked out at 0.516.

Turning to A20C C33A G39A, the yeast fitness was at most 0.5.

A20G C27A C31A C61U: the yeast fitness was at most 0.5.

For the variant A20G C22U A43G, the yeast fitness was determined as 0.624.

A20G U54G C66G: the yeast fitness was at most 0.5.

Turning to A20G G25A C49U, the yeast fitness worked out at 0.781.

In the case of A20G G23C C31U C46G, the yeast fitness came out at 0.526.

As for A20C G25C G44C G58A G68C, the yeast fitness was at most 0.5.

A20G G38C A40C: the yeast fitness is 0.662.

For the variant A20G U32A A43C U53G, the yeast fitness stood at 0.607.

For the variant A20C C29G C62A, the yeast fitness is at most 0.5.

A20G A36G A37U: the yeast fitness was at most 0.5.

Consider A20G G25C C33U C49A U53A G67A, for which the yeast fitness is at most 0.5.

Consider A20G G38C A70U, for which the yeast fitness was 0.57.

Take A20C C29U C66U: the yeast fitness turned out to be 0.603.

Turning to A20G U47A U53A, the yeast fitness was at most 0.5.

Take A20G G56C: the yeast fitness worked out at 0.61.

For the variant A20C C34U C66U, the yeast fitness stood at 0.543.

As for A20G U26A G63A, the yeast fitness was found to be 0.613.

Take A20G G23C G50A: the yeast fitness was at most 0.5.

For the variant A20C C31A C34G A57G A65U, the yeast fitness was at most 0.5.

In the case of A20G C60A, the yeast fitness worked out at 0.751.

On to A20G G23C C31G G50A, for which the yeast fitness was at most 0.5.

Turning to A20G C49A, the yeast fitness came out at 0.655.

Regarding A20U A37C A43U, the yeast fitness was found to be 0.59.

Consider A20C C49G G67A, for which the yeast fitness worked out at 0.59.

For A20C C29G A65U, the yeast fitness stood at 0.51.

Consider A20G A45C A69U, for which the yeast fitness was found to be 0.729.

Turning to A20C C30A C55A G67A, the yeast fitness worked out at 0.534.

For the variant A20U A21G C29G C49G G63C, the yeast fitness is at most 0.5.

A20U A37U U59C: the yeast fitness was found to be 0.675.

Turning to A20C C22U A45C A65C, the yeast fitness is at most 0.5.

As to A20G G39C A45C C49G, the yeast fitness was at most 0.5.

In the case of A20C C24G, the yeast fitness worked out at 0.679.

On to A20C U28C A40U, for which the yeast fitness stood at 0.971.

Regarding A20G A42C A45C G67C, the yeast fitness was at most 0.5.

As for A20C C24G C27A G44A, the yeast fitness was at most 0.5.

Take A20G U54C: the yeast fitness stood at 0.719.

Regarding A20G C46U G50C C61A, the yeast fitness is 0.572.

On to A20C U64G, for which the yeast fitness amounted to 0.746.

As to A20C G25C C33U C60A C66G, the yeast fitness was at most 0.5.

Turning to A20G C29G, the yeast fitness turned out to be 0.609.

On to A20C C33A A70G, for which the yeast fitness worked out at 0.592.

As for A20C U47A G48C, the yeast fitness came out at 0.526.

For the variant A20G C34G A42C A43U, the yeast fitness was 0.604.

Take A20G C60G C66G A69G: the yeast fitness amounted to 0.554.

As to A20G C24U C49G G50A, the yeast fitness is at most 0.5.

For the variant A20G G63A A70G, the yeast fitness turned out to be 0.634.

Take A20C C22U G39C: the yeast fitness was at most 0.5.

Take A20G C27U C66U: the yeast fitness amounted to 0.689.

In the case of A20C U28C C34A, the yeast fitness was found to be 0.791.

In the case of A20U A36U G44C, the yeast fitness was at most 0.5.

Turning to A20G U28A C30G U59C, the yeast fitness was at most 0.5.

Regarding A20C C34A A37G C62U C66U, the yeast fitness worked out at 0.554.

Turning to A20G C24A A45C, the yeast fitness was at most 0.5.

As for A20G U35G A65U, the yeast fitness was at most 0.5.

For A20G C24U C33U A43C C55A U59C, the yeast fitness came to 0.539.

For A20U A21C C27A G41A, the yeast fitness is at most 0.5.

On to A20G A36C C49G C61G C62G, for which the yeast fitness is at most 0.5.

Regarding A20C C49U, the yeast fitness is 1.03.

As for A20C C49G, the yeast fitness is 0.795.

As for A20C C34U G52A, the yeast fitness is 0.574.

As to A20C C22U A40U A65G A69C, the yeast fitness is at most 0.5.

Turning to A20C G44A, the yeast fitness came to 0.778.

Regarding A20C C24G C33G, the yeast fitness was at most 0.5.

In the case of A20U A37U C55U, the yeast fitness was at most 0.5.

On to A20G C55G C61U, for which the yeast fitness came out at 0.534.

Consider A20C G67C A69G, for which the yeast fitness amounted to 0.539.

For A20C G44C G48A G51A, the yeast fitness is at most 0.5.

As to A20C C46G C62G, the yeast fitness is 0.529.

Consider A20G C33U, for which the yeast fitness was 0.798.

For A20G C34G G41C, the yeast fitness is at most 0.5.

For the variant A20G C34A G58A, the yeast fitness is 0.622.

On to A20G A37C, for which the yeast fitness came to 0.929.

Take A20G A37U: the yeast fitness was determined as 0.795.

In the case of A20G C62U, the yeast fitness was 1.05.

On to A20C C30U G51C C55G A57U C66U, for which the yeast fitness is at most 0.5.

As to A20G A45C G50A U54G, the yeast fitness was at most 0.5.

In the case of A20G A40G A57U A65G, the yeast fitness is at most 0.5.

Turning to A20C C24U G44A C60G, the yeast fitness was at most 0.5.

Regarding A20C U59A C62G A70C, the yeast fitness is at most 0.5.

With A20G C60A U64A C66U, the yeast fitness was at most 0.5.

In the case of A20C C34A A37G C46A A70C, the yeast fitness is at most 0.5.

Turning to A20C C34G A43U, the yeast fitness is at most 0.5.

On to A20C C24G A37G, for which the yeast fitness is at most 0.5.

A20G A40C A42U A43C G48A C66U: the yeast fitness is 0.532.

As for A20U A21U C31G C55A C66U, the yeast fitness was at most 0.5.

Turning to A20G C27U A37U, the yeast fitness is at most 0.5.

A20G C24A C29G A37U G39A U47C: the yeast fitness is at most 0.5.

Turning to A20G C30G G38A, the yeast fitness was at most 0.5.

For A20C C55U C66G, the yeast fitness was at most 0.5.

For A20C G41A, the yeast fitness worked out at 0.779.

Take A20C C34A C62U: the yeast fitness was at most 0.5.

In the case of A20G C27G U35G, the yeast fitness is at most 0.5.

On to A20G U59A A70C, for which the yeast fitness stood at 0.646.

As to A20C C55U, the yeast fitness was 0.612.

With A20G A42G G58A, the yeast fitness amounted to 0.806.

Take A20C G48A: the yeast fitness amounted to 0.908.

With A20C G56A G67A, the yeast fitness was 0.577.

As to A20G G50A U59C, the yeast fitness was found to be 0.571.

Regarding A20G U35A A37G A43U A45C, the yeast fitness is at most 0.5.

Turning to A20G G38A C46U, the yeast fitness amounted to 0.883.

With A20G C27G A42C C55A, the yeast fitness was at most 0.5.

With A20C U32G A45G U53A U54A, the yeast fitness was 0.533.

Consider A20G C31G C60G G63C, for which the yeast fitness was at most 0.5.

(Values after the RNAGym collection of RNA variant scans (doi:10.1126/science.aae0568).)
